Measurements reported in paper PMC11850876 (Scientific Reports, 2025).
Where two headings read alike, the source gives them in different places. Blank lines part the entries; values can stand above or below the compound they belong to.

Experiments:
[1] = DPPH radical scavenging assay; conditions: read-out: DPPH radical scavenging IC50 ± SD; DPPH 0.1 mM in MeOH, 60 min, 517 nm
Method in brief: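 Each test compound was prepared at 1.0 mg/mL in DMSO and mixed 1:1 by volume with 0.1 mM DPPH in MeOH. The mixture was kept in the dark at RT for 60 min. Absorbance was read at 517 nm against a DPPH control. % scavenging = (Abs control − Abs sample)/Abs control × 100.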

[2] = tested on: MCF-7 breast cancer cell line; assay: MTT cytotoxicity assay, MCF-7; type: cell-based, human; conditions: for IC50: Homo sapiens; for Selectivity Index (SI) 48 h: IC50 MCF-10 A / IC50 MCF-7, 48 h; for Selectivity Index (SI) 72 h: IC50 MCF-10 A / IC50 MCF-7, 72 h
Method in brief: (§1)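 Cells came from the Pasteur Institute, Tehran, and were seeded at 5 × 10^4 cells/well. After 24 h, four concentrations of test compound were added in triplicate, with medium-only and 0.5% DMSO controls. Exposure was 48 and 72 h. MTT formazan was dissolved in DMSO and read at 570 nm. IC50 was taken from % inhibition (mean ± SD, n=3). SI = IC50 MCF-10 A / IC50 MCF-7.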

[3] = tested on: healthy human breast epithelial (MCF-10 A) cell line; assay: MTT cytotoxicity assay, MCF-10 A; type: cell-based
Method in brief: as §1

[4] = MCF7, 48 h, read-out: IC50 ±SD MCF-7 48 h
[5] = MCF7, 72 h, read-out: IC50 ±SD MCF-7 72 h
[6] = 48 h, read-out: IC50 ±SD MCF-10 A 48 h
[7] = 72 h, read-out: IC50 ±SD MCF-10 A 72 h

IC50 [1]: 13.2 ± 0.74 µM
Compound: NS(=O)(=O)c1ccc(/N=N/c2ccc(O)c(/C=N/c3ccc(O)cc3)c2)cc1 [Compound 3a, 4-((E)-(4-hydroxy-3-((E)-((4-hydroxyphenyl)imino)methyl)phenyl)diazenyl)benzenesulfonamide]
IC50 [2, 4]: 10.9 ± 0.005 µM | IC50 [2, 5]: 9.49 ± 0.012 µM | Selectivity Index (SI) 48 h [2]: 1.02 | Selectivity Index (SI) 72 h [2]: 0.20 | IC50 [3, 6]: 11.18 ± 0.012 µM | IC50 [3, 7]: 1.98 ± 0.002 µM

IC50 [1]: 13.6 ± 0.95 µM
Compound: NS(=O)(=O)c1ccc(/N=N/c2ccc(O)c(/C=N/c3ccccc3O)c2)cc1 [Compound 3c, 4-((E)-(4-hydroxy-3-((E)-((2hydroxyphenyl)imino)methyl)phenyl)diazenyl)benzenesulfonamide]
IC50 [2, 4]: 21.16 ± 0.014 µM | IC50 [2, 5]: 9.26 ± 0.002 µM | Selectivity Index (SI) 48 h [2]: 0.79 | Selectivity Index (SI) 72 h [2]: 0.24 | IC50 [3, 6]: 16.82 ± 0.01 µM | IC50 [3, 7]: 2.23 ± 0.001 µM

IC50 [1]: 14 ± 1.45 µM
Compound: COc1ccc(/N=C/c2cc(/N=N/c3ccc(S(N)(=O)=O)cc3)ccc2O)cc1 [Compound 3f, 4-((E)-(4-hydroxy-3-((E)-((4-methoxyphenyl)imino)methyl)phenyl)diazenyl)benzenesulfonamid]
IC50 [2, 4]: 8.94 ± 0.013 µM | IC50 [2, 5]: 7.62 ± 0.018 µM | Selectivity Index (SI) 48 h [2]: 1.23 | Selectivity Index (SI) 72 h [2]: 0.35 | IC50 [3, 6]: 11.01 ± 0.016 µM | IC50 [3, 7]: 2.67 ± 0.009 µM

IC50 [1]: 12.4 ± 0.55 µM
Compound: NC(=S)N/N=C/c1cc(/N=N/c2ccc(S(N)(=O)=O)cc2)ccc1O [Compound 3j, 2-((E)-2-hydroxy-5-((E)-(4-sulfamoylphenyl)diazenyl)benzylidene)hydrazine-1-carbothioamide]
IC50 [2, 4]: 6.52 ± 0.007 µM | IC50 [2, 5]: 5.27 ± 0.006 µM | Selectivity Index (SI) 48 h [2]: 2.67 | Selectivity Index (SI) 72 h [2]: 2.13 | IC50 [3, 6]: 17.43 ± 0.019 µM | IC50 [3, 7]: 11.26 ± 0.008 µM

Compound: COc1cccc2c1C(=O)c1c(O)c3c(c(O)c1C2=O)C[C@@](O)(C(=O)CO)C[C@@H]3O[C@H]1C[C@H](N)[C@H](O)[C@H](C)O1 [Doxorubicin, reference compound]
IC50 [2, 4]: 3.42 ± 0.1 µM | IC50 [2, 5]: 0.68 ± 0.1 µM | Selectivity Index (SI) 48 h [2]: 3.86 | Selectivity Index (SI) 72 h [2]: 4.20 | IC50 [3, 6]: 13.2 ± 0.1 µM | IC50 [3, 7]: 2.85 ± 0.1 µM

IC50 [1]: 13.6 ± 0.38 µM
Compound: O=C1O[C@H]([C@@H](O)CO)C(O)=C1O [ascorbic acid, reference compound]
